Screening results as filed in PubChem BioAssay.
Rows were chosen to be rich in hits. Some 3.5% of all compounds tested hit in one or more screens of this group.
MEKK3 PB1 HTS = modulators of MEKK3-MEK5 PB1 binding, primary screen, biochemical, wildtype MEKK3, multiplex bead flow cytometry, Alexa488-MEK5; Mitogen-activated protein kinase kinase kinase 3 (Homo sapiens), Q99759; bead-based flow cytometry, Alexa488-MEK5 binding to MEKK3; actives lie on both sides; 0 = blocked by unlabeled MEK5, 100 = vehicle; binding response (% of control), % at 10 µM; 290,000 tested, 1.4% active; AID 1529, 2009;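 active = binding response more than 3 SD above or below the average of its plate-row segment, actives on both sides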;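 also: Alexa488 bead fluorescence after subtracting the streptavidin-only scavenger bead signal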
Target sequence (Q99759 whole entry, looked up): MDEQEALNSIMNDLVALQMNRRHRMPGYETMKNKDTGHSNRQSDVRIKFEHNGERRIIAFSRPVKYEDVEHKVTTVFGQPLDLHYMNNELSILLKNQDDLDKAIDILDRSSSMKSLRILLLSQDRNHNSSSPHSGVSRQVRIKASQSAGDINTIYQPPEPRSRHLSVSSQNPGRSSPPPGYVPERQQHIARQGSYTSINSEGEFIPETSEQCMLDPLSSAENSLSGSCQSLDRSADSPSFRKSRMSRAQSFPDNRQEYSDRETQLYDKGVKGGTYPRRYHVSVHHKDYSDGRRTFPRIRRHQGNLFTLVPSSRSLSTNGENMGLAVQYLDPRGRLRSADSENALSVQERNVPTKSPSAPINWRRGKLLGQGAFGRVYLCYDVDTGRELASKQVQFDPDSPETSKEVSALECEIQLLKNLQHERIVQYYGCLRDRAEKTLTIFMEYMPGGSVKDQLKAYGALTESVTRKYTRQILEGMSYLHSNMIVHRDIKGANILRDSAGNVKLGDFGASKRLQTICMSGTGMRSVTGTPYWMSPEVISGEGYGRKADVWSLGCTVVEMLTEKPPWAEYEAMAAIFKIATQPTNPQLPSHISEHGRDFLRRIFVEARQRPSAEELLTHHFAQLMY
MEKK2 mut-MEK5 = MEK5 binding signal on mutant MEKK2 PB1, primary screen, biochemical, multiplex bead flow cytometry, Alexa488-MEK5 | percent response, % at 10 µM | Alexa488-MEK5 binding to MEKK2 mutant | 290,000 tested, 0.35% active; in the data active = percent response above about 24%, passing the limit was not always enough
ABCG2 block = ABCG2 efflux pump inhibitors, primary screen, multiplex with ABCB1, IgMXP3 cells, flow cytometry; AID 1325, 2008; JC-1 efflux; 190,000 tested, 0.1% active; inhibition, % at 6.6 µM;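 active = inhibition above 80%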;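 also: 0% = DMSO and 100% = nicardipine control wells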
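Incubation: cells with compound and JC-1, 10 min at 25 °C, rotating, no wash / Test system: IgMXP3 (ABCG2) plus far-red-tagged CCRF-Adr (ABCB1) cells / Compound dosing: one concentration, 6.6 µM final / Also added: JC-1 fluorescent substrate / Evaluation: efflux inhibition in percent versus controls / Detection: flow cytometry, 530 nm JC-1 signal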
MEKK2 WT-MEK5 = modulators of MEK5 binding to wildtype MEKK2, primary screen, biochemical, multiplex bead flow cytometry, Alexa488-MEK5; AID 1531, 2009; Alexa488-MEK5 binding to MEKK2 WT; actives lie on both sides; binding response (% of control), % at 10 µM; 290,000 tested, 1.1% active; in the data active = binding response below about 67% or above about 130%
WT yeast gro inh = growth inhibition of WT strain, primary screen, mitochondrial fusion inhibitor project, WT and mutant strains, chemical genetic. inhibition, % at 10 µM. mitochondrial fusion phenotypic screen. 190,000 tested, 2.1% active; in the data active = inhibition above about 58%; tested in S. cerevisiae
ABCB1 block = ABCB1 efflux pump inhibitors, primary screen, cell-based, multiplex, flow cytometry, ABCG2 counter-screen | AID 1326, 2008 | ATP-dependent translocase ABCB1 (Homo sapiens), P08183 | inhibition, % at 6.6 µM | 190,000 tested, 0.067% active | CCRF-Adr cells, JC-1 efflux; in the data active = inhibition above about 40%;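 also: 0% = vehicle and 100% = reference inhibitor; higher value means more JC-1 retained so stronger ABCB1 efflux block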
MEKK2wt confirm = modulators of MEK5 binding to wildtype MEKK2, confirmation, biochemical, single concentration, multiplex bead flow cytometry. shares compounds with MEKK3 PB1 HTS. Alexa488-MEK5 binding to MEKK2 WT; actives lie on both sides. binding response (% of control), % at 10 µM. 5,900 tested, 2.4% active. AID 1892, 2009; in the data active = binding response below about 16% or above about 210%; inactive = in between
MEKK2mut confirm = mutant MEKK2 PB1-MEK5 binding signal retest – biochemical, single concentration, multiplex bead flow cytometry, confirmation | percent response, % at 10 µM | 5,900 tested, 2% active | AID 1893, 2009 | Alexa488-MEK5 binding to MEKK2 mutant | shares compounds with MEKK3 PB1 HTS; in the data active = percent response mostly above about 71%, no sharp cut-off; inactive = mostly below about 38%;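 also: higher means compound restores mutant binding toward wildtype level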
MEKK3-MEK5 inh = MEKK3 wild-type PB1 binding to MEK5, inhibitors, confirmation, biochemical, bead multiplex flow cytometry, single concentration, wildtype; Alexa488-MEK5 binding to MEKK3; active compounds read low; 5,900 tested, 1.8% active; shares compounds with MEKK3 PB1 HTS; binding response (% of control), % at 10 µM;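 active = binding response below 72% of control, or above a set upper limit, though filed actives all read lower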;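 also: 100% = DMSO only wells and 0% = binding blocked by excess unlabeled MEK5; lower values mean stronger disruption of MEK5 binding to MEKK3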
An asterisk follows results filed as active; . = no result shown; [ ] = another dose, or the depositor's remark.

SMILES | MEKK3 PB1 HTS | MEKK2 mut-MEK5 | ABCG2 block | MEKK2 WT-MEK5 | WT yeast gro inh | ABCB1 block | MEKK2wt confirm | MEKK2mut confirm | MEKK3-MEK5 inh
Cc1nc2ccc(NC(=O)COc3cccc(F)c3)cc2s1 | 100.0 | 1.0 | 7.4 | 101.0 | 50.9 | 0.7 | . | . | .
COC(=O)CCC(=O)OC1(C)C(=O)C2=CN(C(CO)CO)C(c3ccc(OC)cc3)=CC2=C(Br)C1=O (stereo not drawn) | 82.0*[inhibitor] | -2.0 | . | 91.0 | . | . | 98.0 | -2.0 | 93.0
COCc1cc(N2CCOCC2)nc(-c2ccccc2)n1 | 101.0 | -2.0 | 0.5 | 95.0 | -9.6 | -0.2 | . | . | .
Clc1ccc(OCCCCN2CCCCC2)cc1 | 101.0 | 2.0 | . | 106.0 | . | . | . | . | .
CC(=O)N1c2c(ccc3ccccc23)C(C)CC12CCCCC2 (stereo not drawn) | 104.0 | 10.0 | 0.0 | 103.0 | 49.5 | 0.1 | . | . | .
CCC(=O)N1CCCc2cc(S(=O)(=O)CCC(=O)Nc3ccccc3C)ccc21 | 102.0 | 2.0 | . | 100.0 | . | . | . | . | .
CNC(=O)c1ccc(C)c(NC(=O)C2=C(C)OCCS2)c1 | 105.0 | 3.0 | . | 106.0 | . | . | . | . | .
CCN(CC)C(=O)c1cc(C(C)(C)C)c(O)c(C(C)(C)C)c1 | 128.0* | 0.0 | 19.0 | 105.0 | 6.4 | 1.6 | 108.0 | 8.0 | 105.0
CCOCCOC(=O)C1=C(C)N(C)C(=O)NC1c1ccccc1Cl (stereo not drawn) | 1.0*[inhibitor] | -19.0 | 0.3 | 0.0*[inhibitor] | 10.2 | 0.1 | 104.0 | 2.0 | 102.0
CC(C)(C)OC(=O)CC12CCCCC1NC(=O)O2 (stereo not drawn) | 104.0 | 0.0 | . | 108.0 | . | . | . | . | .
CCS(=O)(=O)N1CCN(c2ccc(S(=O)(=O)N3CCOCC3)cc2)CC1 | 48.0*[inhibitor] | -15.0 | 0.7 | 50.0 | -6.3 | 0.2 | 101.0 | 0.0 | 103.0
Cc1ccc(NS(=O)(=O)c2c(C)[nH]c(C)c2C(=O)N2CCCCC2)cc1Cl | 100.0 | 3.0 | . | 101.0 | . | . | . | . | .
CCN1CCN(C(=O)C23CCC(C)(C(=O)C2Br)C3(C)C)CC1 (stereo not drawn) | 79.0 | -23.0 | . | 78.0 | . | . | . | . | .
N=c1c2c(-c3ccccc3)c(-c3ccccc3)n(Cc3ccco3)c2ncn1Cc1ccccc1 | 110.0 | 17.0 | 7.0 | 156.0* | . | 8.2 | 162.0 | 40.0 | 105.0
O=c1[nH]ncc(NCc2ccc(Cl)cc2)c1Cl | 132.0* | 0.0 | -0.5 | 107.0 | -1.7 | 0.0 | 99.0 | -4.0 | 101.0
Cc1ccc(COc2ccsc2C(=O)NN)cc1 | 102.0 | -6.0 | 2.2 | 97.0 | -7.6 | 0.0 | . | . | .
Cc1ccc(S(=O)(=O)NC(=O)N(C)C2CCCCC2)cc1 | 130.0* | 28.0 | . | 130.0 | . | . | 84.0 | -4.0 | 100.0
COc1ccc(CCn2c(C(C)C)nc3oc4ccccc4c(=O)c3c2=O)cc1 | 106.0 | 19.0 | . | 104.0 | . | . | . | . | .
COC(=O)CCC(=O)OC1(C)C(=O)C2=CN(CCN3CCOCC3)C(c3ccc(OC)cc3)=CC2=C(Br)C1=O (stereo not drawn) | 127.0 | 4.0 | . | 149.0* | . | . | 100.0 | 0.0 | 100.0
O=C(O)c1ccc(S(=O)(=O)c2ccc3c(c2)C(=O)N(c2ccc(Br)cc2)C3=O)cc1 | 96.0 | -1.0 | . | 94.0 | . | . | . | . | .
O=C(CSc1ccc(F)cc1)NC1CCCCC1 | 2.0*[inhibitor] | -84.0 | 1.9 | 1.0*[inhibitor] | 9.7 | 0.2 | 106.0 | 5.0 | 107.0
Cn1cccc1CC(=O)NNC(=O)Nc1cccc(Cl)c1 | 129.0* | -1.0 | -0.6 | 105.0 | 5.6 | 0.1 | 106.0 | 5.0 | 104.0
Cc1ccc(SCc2ccc(C(=O)NCc3ccncc3)cc2)cc1 | 82.0*[inhibitor] | -6.0 | 0.6 | 85.0 | 22.2 | 0.2 | 101.0 | -2.0 | 100.0
CCC(=O)Nc1ccc(-c2nnc(SCC(=O)N3CCCCC3)n2C)cc1 | 2.0*[inhibitor] | -15.0 | 15.3 | 1.0*[inhibitor] | -6.8 | 3.6 | 103.0 | 1.0 | 108.0
CC(C)(C)NC(=O)NC(=O)COC(=O)COc1ccc(Cl)cc1Cl | 75.0*[inhibitor] | -3.0 | 1.9 | 93.0 | -32.7 | 0.5 | 103.0 | 5.0 | 107.0
SMILES | MEKK3 PB1 HTS | MEKK2 mut-MEK5 | ABCG2 block | MEKK2 WT-MEK5 | WT yeast gro inh | ABCB1 block | MEKK2wt confirm | MEKK2mut confirm | MEKK3-MEK5 inh
CC1(c2ccc(OC(F)F)cc2)NC(=O)N(CC(=O)Nc2ccc(OC(F)F)cc2)C1=O (stereo not drawn) | 102.0 | -2.0 | . | 102.0 | . | . | . | . | .
Cc1oc2ccc(O)cc2c1C(=O)OC(C)C | 80.0*[inhibitor] | 4.0 | 9.9 | 107.0 | -3.6 | 0.1 | 97.0 | -3.0 | 100.0
O=C(Oc1ccc(-c2nnco2)cc1)C1CCN(C(=O)c2ccc(F)cc2)CC1 | 108.0 | 7.0 | . | 110.0 | . | . | . | . | .
NS(=O)(=O)c1cc2c(cc1Cl)NC(Cc1ccccc1)NS2(=O)=O (stereo not drawn) | 106.0 | 5.0 | . | 97.0 | . | . | . | . | .
Cc1nnc(SCc2nc(N)nc(Nc3ccccc3)n2)s1 | 99.0 | 4.0 | 1.7 | 101.0 | 6.2 | 0.2 | . | . | .
Cc1c(CN2CCC(CO)(CCOc3ccccc3)CC2)[nH]c2c(Cl)cccc12 | 115.0 | 28.0 | 0.6 | 240.0* | 92.9* | 1.1 | 195.0 | 50.0 | 108.0
CCCNC(=O)C1CCN(S(=O)(=O)c2ccc(Br)cc2)CC1 | 97.0 | 2.0 | 0.5 | 100.0 | 12.4 | 0.4 | . | . | .
O=C(O)c1cccc(C(=O)O)c1Br | 109.0 | 11.0 | . | 152.0* | . | . | 104.0 | 6.0 | 98.0
COc1ccc(OCC(=O)Nc2ccccc2OC)cc1 | 94.0 | 1.0 | -0.4 | 93.0 | 0.4 | -0.2 | . | . | .
COc1ccc(-n2ccn3c(CCC(=O)N4CCN(c5cccc(C)c5C)CC4)nnc3c2=O)cc1 | 103.0 | -3.0 | . | 102.0 | . | . | . | . | .
O=C(CN1CCCC(O)C1)N1c2ccccc2Sc2ccc(C(F)(F)F)cc21 (stereo not drawn) | 108.0 | 5.0 | -1.8 | 105.0 | -3.2 | 0.1 | . | . | .
